Measured values taken from ChEMBL document CHEMBL3044834, “Novel protoporphyrinogen oxidase inhibitors: 3H-pyrazolo[3,4-d][1,2,3]triazin-4-one derivatives” (J Agric Food Chem, 2008).

Tests used:
Format in all cases: functional
[1] = tested on: Brassica rapa subsp. oleifera; assay: Herbicidal activity against Brassica rapa subsp. oleifera assessed as inhibition of fresh weed plant weight at 187.5 g/ha using pre-emergence treatment protocol
[2] = tested on: Amaranthus retroflexus; assay: Herbicidal activity against Amaranthus retroflexus assessed as inhibition of fresh weed plant weight at 750 g/ha using pre-emergence treatment protocol
Outline: (§1)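 Test compounds made up as emulsions by dissolving in 100 µL N,N-dimethylformamide, then adding a little Tween 20 and water. For post-emergence, weed seedlings at one leaf and one stem were sprayed at the same rates as the pre-emergence test. Fresh weight was recorded 15 days after treatment and expressed as percent inhibition versus controls. All treatments were run in triplicate.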

[3] = tested on: Echinochloa crus-galli; assay: Herbicidal activity against Echinochloa crus-galli (barnyard grass) assessed as inhibition of fresh weed plant weight at 1500 g/ha using post-emergence treatment protocol; outline: as §1
[4] = tested on: Echinochloa crus-galli; assay: Herbicidal activity against Echinochloa crus-galli (barnyard grass) assessed as inhibition of fresh weed plant weight at 375 g/ha using post-emergence treatment protocol; outline: as §1
[5] = tested on: Amaranthus retroflexus; assay: Herbicidal activity against Amaranthus retroflexus assessed as inhibition of fresh weed plant weight at 375 g/ha using pre-emergence treatment protocol
[6] = tested on: Echinochloa crus-galli; assay: Herbicidal activity against Echinochloa crus-galli (barnyard grass) assessed as inhibition of fresh weed plant weight at 187.5 g/ha using pre-emergence treatment protocol; outline: as §1
[7] = tested on: Echinochloa crus-galli; assay: Herbicidal activity against Echinochloa crus-galli (barnyard grass) assessed as inhibition of fresh weed plant weight at 375 g/ha using pre-emergence treatment protocol; outline: as §1
[8] = tested on: Amaranthus retroflexus; assay: Herbicidal activity against Amaranthus retroflexus assessed as inhibition of fresh weed plant weight at 375 g/ha using post-emergence treatment protocol; outline: as §1
[9] = tested on: Echinochloa crus-galli; assay: Herbicidal activity against Echinochloa crus-galli (barnyard grass) assessed as inhibition of fresh weed plant weight at 750 g/ha using pre-emergence treatment protocol
[10] = tested on: Echinochloa crus-galli; assay: Herbicidal activity against Echinochloa crus-galli (barnyard grass) assessed as inhibition of fresh weed plant weight at 750 g/ha using post-emergence treatment protocol; outline: as §1
[11] = tested on: Amaranthus retroflexus; assay: Herbicidal activity against Amaranthus retroflexus assessed as inhibition of fresh weed plant weight at 187.5 g/ha using post-emergence treatment protocol; outline: as §1
[12] = tested on: Digitaria sanguinalis; assay: Herbicidal activity against Digitaria sanguinalis (hairy crabgrass) assessed as inhibition of fresh weed plant weight at 750 g/ha using pre-emergence treatment protocol
[13] = tested on: Amaranthus retroflexus; assay: Herbicidal activity against Amaranthus retroflexus assessed as inhibition of fresh weed plant weight at 750 g/ha using post-emergence treatment protocol; outline: as §1
[14] = tested on: Echinochloa crus-galli; assay: Herbicidal activity against Echinochloa crus-galli (barnyard grass) assessed as inhibition of fresh weed plant weight at 1500 g/ha using pre-emergence treatment protocol
[15] = tested on: Amaranthus retroflexus; assay: Herbicidal activity against Amaranthus retroflexus assessed as inhibition of fresh weed plant weight at 1500 g/ha using pre-emergence treatment protocol
[16] = tested on: Brassica rapa subsp. oleifera; assay: Herbicidal activity against Brassica rapa subsp. oleifera assessed as inhibition of fresh weed plant weight at 750 g/ha using post-emergence treatment protocol; outline: as §1
[17] = tested on: Brassica rapa subsp. oleifera; assay: Herbicidal activity against Brassica rapa subsp. oleifera assessed as inhibition of fresh weed plant weight at 187.5 g/ha using post-emergence treatment protocol; outline: as §1
[18] = tested on: Amaranthus retroflexus; assay: Herbicidal activity against Amaranthus retroflexus assessed as inhibition of fresh weed plant weight at 1500 g/ha using post-emergence treatment protocol; outline: as §1
[19] = tested on: Brassica rapa subsp. oleifera; assay: Herbicidal activity against Brassica rapa subsp. oleifera assessed as inhibition of fresh weed plant weight at 1500 g/ha using post-emergence treatment protocol; outline: as §1
[20] = tested on: Digitaria sanguinalis; assay: Herbicidal activity against Digitaria sanguinalis (hairy crabgrass) assessed as inhibition of fresh weed plant weight at 750 g/ha using post-emergence treatment protocol; outline: as §1
[21] = tested on: Digitaria sanguinalis; assay: Herbicidal activity against Digitaria sanguinalis (hairy crabgrass) assessed as inhibition of fresh weed plant weight at 375 g/ha using pre-emergence treatment protocol
[22] = tested on: Brassica rapa subsp. oleifera; assay: Herbicidal activity against Brassica rapa subsp. oleifera assessed as inhibition of fresh weed plant weight at 750 g/ha using pre-emergence treatment protocol
[23] = tested on: Brassica rapa subsp. oleifera; assay: Herbicidal activity against Brassica rapa subsp. oleifera assessed as inhibition of fresh weed plant weight at 375 g/ha using pre-emergence treatment protocol
[24] = tested on: Digitaria sanguinalis; assay: Herbicidal activity against Digitaria sanguinalis (hairy crabgrass) assessed as inhibition of fresh weed plant weight at 375 g/ha using post-emergence treatment protocol; outline: as §1
[25] = tested on: Amaranthus retroflexus; assay: Herbicidal activity against Amaranthus retroflexus assessed as inhibition of fresh weed plant weight at 187.5 g/ha using pre-emergence treatment protocol
[26] = tested on: Echinochloa crus-galli; assay: Herbicidal activity against Echinochloa crus-galli (barnyard grass) assessed as inhibition of fresh weed plant weight at 187.5 g/ha using post-emergence treatment protocol; outline: as §1
[27] = tested on: Digitaria sanguinalis; assay: Herbicidal activity against Digitaria sanguinalis (hairy crabgrass) assessed as inhibition of fresh weed plant weight at 1500 g/ha using pre-emergence treatment protocol
[28] = tested on: Brassica rapa subsp. oleifera; assay: Herbicidal activity against Brassica rapa subsp. oleifera assessed as inhibition of fresh weed plant weight at 1500 g/ha using pre-emergence treatment protocol
[29] = tested on: Digitaria sanguinalis; assay: Herbicidal activity against Digitaria sanguinalis (hairy crabgrass) assessed as inhibition of fresh weed plant weight at 187.5 g/ha using post-emergence treatment protocol; outline: as §1
[30] = tested on: Digitaria sanguinalis; assay: Herbicidal activity against Digitaria sanguinalis (hairy crabgrass) assessed as inhibition of fresh weed plant weight at 1500 g/ha using post-emergence treatment protocol; outline: as §1
[31] = tested on: Brassica rapa subsp. oleifera; assay: Herbicidal activity against Brassica rapa subsp. oleifera assessed as inhibition of fresh weed plant weight at 375 g/ha using post-emergence treatment protocol; outline: as §1
[32] = tested on: Digitaria sanguinalis; assay: Herbicidal activity against Digitaria sanguinalis (hairy crabgrass) assessed as inhibition of fresh weed plant weight at 187.5 g/ha using pre-emergence treatment protocol

C=CCN1C(=O)COc2cc(F)c(-n3nnc4nn(CCC)cc4c3=O)cc21
inhibition at 187.5 g/ha [1]: 13.4% | inhibition at 750 g/ha [2]: 100% | inhibition at 1500 g/ha [3]: 11.2% | inhibition at 375 g/ha [4]: 2.4% | inhibition at 375 g/ha [5]: 100% | inhibition at 187.5 g/ha [6]: 10.8% | inhibition at 375 g/ha [7]: 16% | inhibition at 375 g/ha [8]: 85.4% | inhibition at 750 g/ha [9]: 35.9% | inhibition at 750 g/ha [10]: 5.4% | inhibition at 187.5 g/ha [11]: 7.3% | inhibition at 750 g/ha [12]: 54.3% | inhibition at 750 g/ha [13]: 100% | inhibition at 1500 g/ha [14]: 60.4% | inhibition at 1500 g/ha [15]: 100% | inhibition at 750 g/ha [16]: 33.7% | inhibition at 187.5 g/ha [17]: 0% | inhibition at 1500 g/ha [18]: 100% | inhibition at 1500 g/ha [19]: 50.3% | inhibition at 750 g/ha [20]: 0% | inhibition at 375 g/ha [21]: 39.1% | inhibition at 750 g/ha [22]: 69.4% | inhibition at 375 g/ha [23]: 55.2% | inhibition at 375 g/ha [24]: 0% | inhibition at 187.5 g/ha [25]: 27.9% | inhibition at 187.5 g/ha [26]: 0% | inhibition at 1500 g/ha [27]: 78.6% | inhibition at 1500 g/ha [28]: 88.7% | inhibition at 187.5 g/ha [29]: 0% | inhibition at 1500 g/ha [30]: 0% | inhibition at 375 g/ha [31]: 29.1% | inhibition at 187.5 g/ha [32]: 4.3%

C#CCOc1cc(-n2nnc3c(cnn3C)c2=O)c(F)cc1Cl
inhibition at 1500 g/ha [3]: 20.8% | inhibition at 1500 g/ha [14]: 0% | inhibition at 1500 g/ha [15]: 0% | inhibition at 1500 g/ha [18]: 0% | inhibition at 1500 g/ha [19]: 9.2% | inhibition at 1500 g/ha [27]: 0% | inhibition at 1500 g/ha [28]: 12.7% | inhibition at 1500 g/ha [30]: 19.6%

C=CCOc1cc(-n2nnc3c(cnn3C)c2=O)c(F)cc1Cl
inhibition at 1500 g/ha [3]: 28% | inhibition at 1500 g/ha [14]: 11% | inhibition at 1500 g/ha [15]: 10.6% | inhibition at 1500 g/ha [18]: 0% | inhibition at 1500 g/ha [19]: 1.2% | inhibition at 1500 g/ha [27]: 0% | inhibition at 1500 g/ha [28]: 7.4% | inhibition at 1500 g/ha [30]: 17.9%

CCOC(=O)Oc1cc(-n2nnc3c(cnn3C)c2=O)c(F)cc1Cl
inhibition at 1500 g/ha [3]: 37.7% | inhibition at 1500 g/ha [14]: 19.8% | inhibition at 1500 g/ha [15]: 0% | inhibition at 1500 g/ha [18]: 7.7% | inhibition at 1500 g/ha [19]: 0% | inhibition at 1500 g/ha [27]: 0% | inhibition at 1500 g/ha [28]: 0% | inhibition at 1500 g/ha [30]: 0%

C#CCOc1cc(-n2nnc3c(c(C(F)(F)F)nn3C)c2=O)c(F)cc1Cl
inhibition at 1500 g/ha [3]: 2.4% | inhibition at 1500 g/ha [14]: 0% | inhibition at 1500 g/ha [15]: 15.5% | inhibition at 1500 g/ha [18]: 5.5% | inhibition at 1500 g/ha [19]: 32.7% | inhibition at 1500 g/ha [27]: 6.7% | inhibition at 1500 g/ha [28]: 21.6% | inhibition at 1500 g/ha [30]: 0%

C#CCOc1cc(-n2nnc3c(c(C)nn3C)c2=O)c(F)cc1Cl
inhibition at 1500 g/ha [3]: 0% | inhibition at 1500 g/ha [14]: 0% | inhibition at 1500 g/ha [15]: 0% | inhibition at 1500 g/ha [18]: 0% | inhibition at 1500 g/ha [19]: 0% | inhibition at 1500 g/ha [27]: 38.3% | inhibition at 1500 g/ha [28]: 9.5% | inhibition at 1500 g/ha [30]: 0%

C=CCOc1cc(-n2nnc3c(c(C)nn3C)c2=O)c(F)cc1Cl
inhibition at 1500 g/ha [3]: 21% | inhibition at 1500 g/ha [14]: 17.2% | inhibition at 1500 g/ha [15]: 0% | inhibition at 1500 g/ha [18]: 14.7% | inhibition at 1500 g/ha [19]: 7.5% | inhibition at 1500 g/ha [27]: 0% | inhibition at 1500 g/ha [28]: 7.8% | inhibition at 1500 g/ha [30]: 16.6%

C=CCN1C(=O)COc2cc(F)c(-n3nnc4c(cnn4C)c3=O)cc21
inhibition at 1500 g/ha [3]: 9.1% | inhibition at 1500 g/ha [14]: 24.4% | inhibition at 1500 g/ha [15]: 30.6% | inhibition at 1500 g/ha [18]: 20.3% | inhibition at 1500 g/ha [19]: 20.9% | inhibition at 1500 g/ha [27]: 0% | inhibition at 1500 g/ha [28]: 17.5% | inhibition at 1500 g/ha [30]: 27%

C#CCN1C(=O)COc2cc(F)c(-n3nnc4c(c(C(F)(F)F)nn4C)c3=O)cc21
inhibition at 1500 g/ha [3]: 8.2% | inhibition at 1500 g/ha [14]: 3% | inhibition at 1500 g/ha [15]: 0% | inhibition at 1500 g/ha [18]: 0% | inhibition at 1500 g/ha [19]: 20.8% | inhibition at 1500 g/ha [27]: 8.3% | inhibition at 1500 g/ha [28]: 0% | inhibition at 1500 g/ha [30]: 0%

C=CCN1C(=O)COc2cc(F)c(-n3nnc4c(c(C(F)(F)F)nn4C)c3=O)cc21
inhibition at 1500 g/ha [3]: 13.6% | inhibition at 1500 g/ha [14]: 0% | inhibition at 1500 g/ha [15]: 1.2% | inhibition at 1500 g/ha [18]: 0% | inhibition at 1500 g/ha [19]: 12% | inhibition at 1500 g/ha [27]: 0% | inhibition at 1500 g/ha [28]: 0% | inhibition at 1500 g/ha [30]: 0%

C#CCN1C(=O)COc2cc(F)c(-n3nnc4c(c(C)nn4C)c3=O)cc21
inhibition at 1500 g/ha [3]: 0% | inhibition at 1500 g/ha [14]: 15.8% | inhibition at 1500 g/ha [15]: 30% | inhibition at 1500 g/ha [18]: 0% | inhibition at 1500 g/ha [19]: 0% | inhibition at 1500 g/ha [27]: 57% | inhibition at 1500 g/ha [28]: 44.4% | inhibition at 1500 g/ha [30]: 0%

C=CCN1C(=O)COc2cc(F)c(-n3nnc4c(c(C)nn4C)c3=O)cc21
inhibition at 1500 g/ha [3]: 0% | inhibition at 1500 g/ha [14]: 22.3% | inhibition at 1500 g/ha [15]: 50% | inhibition at 1500 g/ha [18]: 0% | inhibition at 1500 g/ha [19]: 0% | inhibition at 1500 g/ha [27]: 47.7% | inhibition at 1500 g/ha [28]: 34.6% | inhibition at 1500 g/ha [30]: 0%
